High-throughput results (PubChem BioAssay)
Rtt109 HAT inh – inhibitors of Candida albicans Rtt109/Vps75 histone acetyltransferase | Q5AAJ8 | purified Rtt109/Vps75, ThioGlo CoA-SH fluorescence, 4 h | inhibition, % at 34.9 µM | actives 0.16% (n = 330,000) | AID 540336;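 active = inhibition of at least 50% in every replicate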
HNF4A DNA FP – change in binding of human HNF4 alpha to DNA. AID 1224865. actives 0.3% (n = 360,000). P41235. HNF4a-FITC DNA binding, fluorescence polarization, 1 h. activity change, % at 10 µM; in the data active = activity change above about 30%, passing the limit was not always enough
TPT1 inhibitor – inhibitors of Candida albicans tRNA 2'-phosphotransferase TPT1 | actives 0.81% (n = 300,000) | recombinant caTPT1, FP RNA substrate dephosphorylation | inhibition, % at 5 µM | AID 1962;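 active = inhibition above the mean of all tested compounds plus 3 SD, set per screening campaign, cut at about 24% in these data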
CSN deneddyl inh – inhibitors of human CSN-mediated cullin deneddylation. Q92905. Purified CSN, SCF-Nedd8-OG deneddylation, fluorescence polarization. inhibition, % at 12.5 µM. actives 0.38% (n = 360,000). AID 651999;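 active = pattern-corrected inhibition above about 35%, with an unprinted fluorescence ratio check between 0.5 and 1.5, limit read from the data, passing the limit was not always enough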
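test system = HEK293T-derived human Csn5 enzyme | amount = 0.24 nM Csn5 enzyme, final concentration | medium = Tris/NaCl/DTT buffer, pH 7.5 | schedule = 90 min reaction at room temperature | signal = FP | evaluation = inhibition of Csn5 cleavage, % | compound dosing = single dose of 12.5 µM compound with 0.25% DMSO | probe or stimulus = 10 nM SCFSkp2-Nedd8OG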
caTPT1 confirm – TPT1 (C. albicans) inhibition, confirmation; shares compounds with TPT1 inhibitor; recombinant caTPT1, fluorescence polarization, RNase T1 coupled; inhibition, % at 5 µM; actives 74% (n = 2,400);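 active = inhibition above the primary screen limit, the mean inhibition of all tested compounds plus 3 SD, cut at about 25% in these data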
RNase T1 inh – RNase T1 inhibition in TPT1 counter-screen; shares compounds with TPT1 inhibitor; RNase T1 cleavage, fluorescence polarization, 1536-well; inhibition, % at 5 µM; actives 83% (n = 2,400);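 active = inhibition above the solvent-only control well mean plus 3 SD, limit set per screening run, cut at about 23% in these data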;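 note: inhibitors block cleavage so intact labeled substrate keeps polarization high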
CSN deneddyl val – validation of inhibitors of human CSN-mediated cullin deneddylation; Csn5 deneddylation of SCF-Nedd8OG, fluorescence polarization, 90 min; actives 62% (n = 540); shares compounds with CSN deneddyl inh; inhibition, % at 16.6 µM; in the data active = inhibition above about 50%
MMP-2 counter – counter-screen for CSN deneddylation inhibitors: human MMP-2 inhibition; shares compounds with CSN deneddyl inh; recombinant MMP-2, FRET substrate fluorescence, 60 min; inhibition, % at 16.6 µM; actives 33% (n = 540); AID 720655;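 active = corrected plate-normalized z-score of 5 or more, or -5 or less, or inhibition of 15% or more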
Thrombin counter – thrombin (bovine) inhibition, counter-screen for CSN hits; shares compounds with CSN deneddyl inh; bovine thrombin cleavage of Ub4-pepOG, fluorescence polarization; inhibition, % at 16.6 µM; actives 49% (n = 540);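 active = inhibition at or above a set limit, with a fluorescence interference ratio between 0.5 and a set maximum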
Target sequence (P00735 whole entry, looked up): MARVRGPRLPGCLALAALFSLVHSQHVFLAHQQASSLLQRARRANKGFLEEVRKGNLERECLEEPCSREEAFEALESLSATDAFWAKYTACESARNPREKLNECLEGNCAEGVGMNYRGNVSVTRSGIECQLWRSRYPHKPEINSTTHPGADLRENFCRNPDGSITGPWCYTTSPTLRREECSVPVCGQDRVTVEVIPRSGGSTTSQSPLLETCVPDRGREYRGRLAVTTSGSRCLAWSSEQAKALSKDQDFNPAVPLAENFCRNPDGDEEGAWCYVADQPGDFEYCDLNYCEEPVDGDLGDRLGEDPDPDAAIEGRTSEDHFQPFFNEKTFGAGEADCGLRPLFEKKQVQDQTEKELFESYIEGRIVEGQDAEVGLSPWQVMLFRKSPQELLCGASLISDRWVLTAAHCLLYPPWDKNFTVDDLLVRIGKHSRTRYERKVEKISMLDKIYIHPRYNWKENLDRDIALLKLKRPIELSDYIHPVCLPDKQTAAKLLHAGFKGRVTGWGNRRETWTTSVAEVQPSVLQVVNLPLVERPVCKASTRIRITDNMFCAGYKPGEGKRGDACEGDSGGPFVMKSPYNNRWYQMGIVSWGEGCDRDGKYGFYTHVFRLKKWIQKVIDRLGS
Numbers stand for hits; i = inactive; nt = not tested or not shown. In the library only some 1.2% were active in any assay of this set; here they are far more common.

SMILES	Rtt109 HAT inh	HNF4A DNA FP	TPT1 inhibitor	CSN deneddyl inh	caTPT1 confirm	RNase T1 inh	others
Cc1cccc(N=Cc2c(O)n(-c3ccccc3C)c(=O)[nH]c2=O)c1	i	i	i	i	nt	nt
N#Cc1c(/N=C/c2ccc(O)cc2O)sc2c1C1CCN2CC1	i	40	65	i	106	107
CC1CN1P(=O)(Oc1ccccc1)N1CC1C (centres undefined)	i	i	nt	i	nt	nt
CC1C(=O)CC2(C(C)C)CC12 (centres undefined)	nt	i	nt	i	nt	nt
COc1cccc(-n2c(O)c(C=Nc3c(C)n(C)n(-c4ccccc4)c3=O)c(=O)[nH]c2=O)c1	nt	i	i	i	nt	nt
Cn1c(O)c(/C=C/C=Nc2ccccc2)c(=O)n(C)c1=S	i	95	134	75	67	74	MMP-2 counter=-100;Thrombin counter=i
CC(C)(C)NC(=S)N1Cc2ccccc2-n2nncc2C1	nt	i	nt	i	nt	nt
CN1CCc2c([nH]c3ccccc23)C1	i	i	i	i	nt	nt
COc1ccc2c(c1)C1(C)CCN(C)CC(C1)C2O (centres undefined)	nt	i	nt	i	nt	nt
CNS(=O)(=O)c1ccc(N=Cc2c(O)n(-c3ccccc3)c(=O)[nH]c2=O)cc1	i	i	28	i	i	25
Cc1ccsc1C(=O)C1CCCN(Cc2cnc(N3CCOCC3)s2)C1 (centres undefined)	i	i	i	101	nt	nt
O=c1[nH]c(=O)n(-c2ccc(F)cc2)c(O)c1/C=C1\C=Nc2ccccc21	i	i	51	i	70	77
CS(=O)(=O)c1ccc(C2=C(CNC(=O)c3cccs3)[C@H]3CC[C@@H](C2)N3Cc2ccco2)cc1	nt	i	nt	i	nt	nt
Cn1cccc1/C=C1\C(=O)NC(=O)N(Cc2ccccc2)C1=O	i	i	25	i	i	34
CN1C(=O)/C(=C\c2ccc(Br)s2)C(=O)NC1=S	i	i	25	i	i	27
Cc1ccc(-n2c(O)c(C=Nc3ccc(S(=O)(=O)N(C)C)cc3)c(=O)[nH]c2=O)cc1	i	i	26	i	i	i
CCN(CC)c1ccc(/C=C2\C(=O)NC(=O)N(Cc3ccco3)C2=O)cc1	i	i	38	54	93	112	CSN deneddyl val=85;MMP-2 counter=i;Thrombin counter=i
O=C1NC(=O)N(c2cccc(Br)c2)C(=O)/C1=C/c1ccsc1	i	i	91	i	70	72
COc1cc(/C=C2/C(=O)NC(=O)N(c3ccc(C)cc3)C2=O)cc(OC)c1OC	i	i	i	i	nt	nt
O=c1c2ccccc2nc(/C=C/c2ccc(O)c(O)c2)n1-c1ccccc1	i	i	46	i	49	57
O=C1NC(=O)N(Cc2ccccc2)C(=O)/C1=C\c1ccco1	i	i	66	i	i	23
O=c1[nH]c(=O)n(Cc2ccccc2)c(O)c1/C=C1\C=Nc2ccccc21	i	i	58	i	i	27
Cc1nc2ccccc2c(=O)n1/N=C/c1cc(Br)cc(Br)c1O	i	i	i	i	nt	nt
COc1ccc2nc(/N=C/c3c(O)n(-c4cccc(Cl)c4)c(=O)[nH]c3=O)sc2c1	i	i	55	i	i	i
COc1ccc(-n2c(O)c(/C=C3\C=Nc4ccc(Br)cc43)c(=O)[nH]c2=O)cc1	i	i	33	i	26	32
SMILES	Rtt109 HAT inh	HNF4A DNA FP	TPT1 inhibitor	CSN deneddyl inh	caTPT1 confirm	RNase T1 inh	others
O=c1[nH]c(=O)n(CCc2ccccc2)c(O)c1C=NCCCn1ccnc1	i	i	i	i	nt	nt
CCCCn1c(=O)c(C=Nc2ccc(Cl)cc2)c(O)n(Cc2ccco2)c1=O	i	i	i	i	nt	nt
C=CCN1C(=O)NC(=O)/C(=C/c2cccn2C)C1=O	i	i	52	i	i	i
C=CCn1c(O)c(C=NCCCn2ccnc2)c(=O)[nH]c1=O	i	i	i	i	nt	nt
O=c1[nH]c(=O)n(CCC2=CCCCC2)c(O)c1C=NCCN1CCNCC1	i	i	27	i	44	55
CN1C(=O)C(=Cc2ccc(N3CCCCCC3)o2)C(=O)N(C)C1=S	i	i	140	i	118	122
O=C(c1ccc2c(c1)N(Cc1ccc(F)cc1)CCS2)N1CCC2(CC1)OCCO2	i	i	i	i	nt	nt
Cc1ccc(N2C(=O)NC(=O)/C(=C/c3cnn(-c4ccc(C)cc4)c3)C2=O)cc1	i	i	i	i	nt	nt
CN1C(=O)C(=Cc2ccc(N3CCOCC3)o2)C(=O)N(C)C1=O	i	i	136	i	148	145
O=c1c2ccccc2nc(/C=C/c2ccccc2)n1-c1ccc(O)cc1	i	i	i	i	nt	nt
c1ccc2oc(-c3ccc4c(c3)CNCc3cnnn3-4)cc2c1	nt	i	nt	i	nt	nt
CN(Cc1cccc(-c2ccncc2)c1)C(=O)Oc1ccc([N+](=O)[O-])cc1	nt	i	nt	i	nt	nt
CN(C)c1ccc(C=C(C#N)C#N)cc1	i	i	40	i	48	60
O=C1NC(=S)N(c2ccccc2F)C(=O)/C1=C\c1cccs1	i	i	i	i	nt	nt
C=C1C/C(=C/C)C(=O)O[C@@H]2CCN3CC=C(COC(=O)[C@]1(C)O)[C@H]23	nt	i	i	i	nt	nt
Cc1c(C=O)c2ccccc2n1Cc1ccccc1	i	i	i	i	nt	nt
O=c1[nH]c(O)c(C=Nc2ccccc2Oc2ccccc2)c(=O)[nH]1	i	i	i	48	nt	nt
COc1ccccc1C(=O)Nc1ccc2c(c1)CC1(C(=O)N(C)C(=O)N(C)C1=O)C1CCCN21 (centres undefined)	i	i	i	i	nt	nt
Cn1c(O)c(/C=C2\C=Nc3ccc(Br)cc32)c(=O)n(C)c1=O	i	i	28	i	i	i
CC(C)n1c(=O)c(C=Nc2cccc([N+](=O)[O-])c2)c(O)n(CCc2ccccc2)c1=O	i	i	43	i	i	i
CCCCN1C(=O)/C(=C/c2ccc(N(C)C)cc2)C(=O)N(Cc2ccco2)C1=O	i	i	150	132	110	116	CSN deneddyl val=86;MMP-2 counter=i;Thrombin counter=i
Cc1c(-c2cccc(Cl)c2)nc2ccccc2c1C(=O)N1CCC2(CC1)OCCO2	i	i	i	i	nt	nt
CCCCn1c(=O)c(C=Nc2cc([N+](=O)[O-])ccc2OC)c(O)n(CCCCl)c1=O	i	i	74	i	53	67
NC1C2CN3CCN(C2)CC1(c1ccccc1)C3 (centres undefined)	i	75	i	i	nt	nt
